One test concerns MV4-11. The test can be described thus: Cytotoxicity against human MV4-11 cells after 72 hrs by plate reader analysis. Format: functional, cell-based. The settings on record: MV4-11, 72 h.
Test [1] is described as follows: Cytotoxicity against mouse BA/F3 cells transfected with FLT3-ITD after 24 hrs by plate reader analysis in presence of IL3. The settings on record: BaF3, 24 h.
Test [2] has as its target Tyrosine-protein kinase Fyn (Homo sapiens) (UniProt P06241). The test can be described thus: Inhibition of FYN (unknown origin) transfected in mouse Ba/F3 cells at 1 uM after 24 hrs. The format is cell-based. The settings on record: BaF3. A digest of the protocol:
(§1)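 Kinase specificity panel: each Ba/F3 line transformed with one of 24 tyrosine kinases depends on that kinase to grow. Cells were given compound at 1 or 5 µM for 24 h, with DMSO as comparator. Percentage growth was read by ATP-lite luminescence and reported as mean ± SEM.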

Test [3] has as its target Ephrin type-A receptor 7 (Homo sapiens) (UniProt Q15375). The test can be described thus: Inhibition of EPHA7 (unknown origin) transfected in mouse Ba/F3 cells at 1 uM after 24 hrs. The settings on record: BaF3. The format is cell-based. A digest of the protocol: as §1
The target of test [4] is NT-3 growth factor receptor (Homo sapiens) (UniProt Q16288). In words: Inhibition of NTRK3 (unknown origin) transfected in mouse Ba/F3 cells at 1 uM after 24 hrs. The format is cell-based. The settings on record: BaF3.
Sequence of NT-3 growth factor receptor (Homo sapiens) (Q16288 32-839 limits assumed): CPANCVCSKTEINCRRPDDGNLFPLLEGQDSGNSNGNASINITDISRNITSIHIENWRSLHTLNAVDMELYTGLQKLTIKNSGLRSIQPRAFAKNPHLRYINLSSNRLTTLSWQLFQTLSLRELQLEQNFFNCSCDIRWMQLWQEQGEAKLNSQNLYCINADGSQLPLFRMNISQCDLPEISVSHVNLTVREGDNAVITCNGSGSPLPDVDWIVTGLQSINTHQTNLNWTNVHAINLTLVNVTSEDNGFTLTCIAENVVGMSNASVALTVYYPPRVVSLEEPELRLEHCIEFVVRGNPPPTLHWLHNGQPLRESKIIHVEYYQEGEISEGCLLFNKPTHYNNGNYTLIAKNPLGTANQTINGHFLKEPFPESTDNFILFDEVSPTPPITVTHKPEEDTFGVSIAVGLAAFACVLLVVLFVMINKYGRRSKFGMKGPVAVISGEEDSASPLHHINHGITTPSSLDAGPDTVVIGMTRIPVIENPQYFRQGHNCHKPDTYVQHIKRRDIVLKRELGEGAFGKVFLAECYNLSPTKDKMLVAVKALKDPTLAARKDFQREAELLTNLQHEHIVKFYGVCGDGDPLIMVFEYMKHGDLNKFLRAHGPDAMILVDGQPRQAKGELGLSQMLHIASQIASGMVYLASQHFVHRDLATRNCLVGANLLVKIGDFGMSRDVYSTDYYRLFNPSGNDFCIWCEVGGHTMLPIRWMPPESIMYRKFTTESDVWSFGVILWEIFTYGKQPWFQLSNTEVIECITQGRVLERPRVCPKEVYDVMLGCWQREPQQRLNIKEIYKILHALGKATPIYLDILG
The target of test [5] is T1, Tyrosine-protein kinase Mer (Homo sapiens) (UniProt Q12866).
T1 sequence (whole entry): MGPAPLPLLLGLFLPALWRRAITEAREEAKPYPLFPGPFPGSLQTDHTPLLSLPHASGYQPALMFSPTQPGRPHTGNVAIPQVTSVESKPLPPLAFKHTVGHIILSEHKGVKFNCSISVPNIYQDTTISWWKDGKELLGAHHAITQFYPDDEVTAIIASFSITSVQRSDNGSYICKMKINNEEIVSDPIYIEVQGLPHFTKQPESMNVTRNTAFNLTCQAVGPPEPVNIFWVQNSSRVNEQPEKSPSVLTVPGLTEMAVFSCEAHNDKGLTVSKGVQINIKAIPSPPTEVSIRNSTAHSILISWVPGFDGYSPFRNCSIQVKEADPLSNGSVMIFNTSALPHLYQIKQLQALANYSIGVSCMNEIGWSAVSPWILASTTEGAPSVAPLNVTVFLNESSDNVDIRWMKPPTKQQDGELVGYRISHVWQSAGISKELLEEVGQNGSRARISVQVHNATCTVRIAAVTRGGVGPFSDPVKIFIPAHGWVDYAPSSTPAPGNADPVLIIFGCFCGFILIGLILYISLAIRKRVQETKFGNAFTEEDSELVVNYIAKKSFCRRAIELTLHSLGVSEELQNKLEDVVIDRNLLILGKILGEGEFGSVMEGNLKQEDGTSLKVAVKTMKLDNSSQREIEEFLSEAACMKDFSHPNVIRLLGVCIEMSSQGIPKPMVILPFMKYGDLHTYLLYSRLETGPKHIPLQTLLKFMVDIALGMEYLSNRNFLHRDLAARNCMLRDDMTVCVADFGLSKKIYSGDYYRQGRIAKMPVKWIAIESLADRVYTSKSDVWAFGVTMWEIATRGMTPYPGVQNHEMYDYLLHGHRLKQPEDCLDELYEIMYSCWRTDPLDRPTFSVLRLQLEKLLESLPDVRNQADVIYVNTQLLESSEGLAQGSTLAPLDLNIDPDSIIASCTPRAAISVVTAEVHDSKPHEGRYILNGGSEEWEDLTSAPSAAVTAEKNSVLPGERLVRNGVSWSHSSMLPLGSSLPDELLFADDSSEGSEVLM
The test can be described thus: Inhibition of MERTK (unknown origin) transfected in mouse Ba/F3 cells at 1 uM after 24 hrs. The format is cell-based. The settings on record: BaF3.

Test [6] has as its target Proto-oncogene tyrosine-protein kinase ROS (Homo sapiens) (UniProt P08922). The test can be described thus: Inhibition of ROS1 (unknown origin) transfected in mouse Ba/F3 cells at 1 uM after 24 hrs. Format: cell-based. The settings on record: BaF3.
Test [7] addresses Tyrosine-protein kinase Yes (Homo sapiens) (UniProt P07947). The test can be described thus: Inhibition of YES (unknown origin) transfected in mouse Ba/F3 cells at 1 uM after 24 hrs. The format is cell-based. The settings on record: BaF3.
Test [8] concerns the target T2, Ephrin type-A receptor 8 (Homo sapiens) (UniProt P29322).
T2 sequence (whole entry): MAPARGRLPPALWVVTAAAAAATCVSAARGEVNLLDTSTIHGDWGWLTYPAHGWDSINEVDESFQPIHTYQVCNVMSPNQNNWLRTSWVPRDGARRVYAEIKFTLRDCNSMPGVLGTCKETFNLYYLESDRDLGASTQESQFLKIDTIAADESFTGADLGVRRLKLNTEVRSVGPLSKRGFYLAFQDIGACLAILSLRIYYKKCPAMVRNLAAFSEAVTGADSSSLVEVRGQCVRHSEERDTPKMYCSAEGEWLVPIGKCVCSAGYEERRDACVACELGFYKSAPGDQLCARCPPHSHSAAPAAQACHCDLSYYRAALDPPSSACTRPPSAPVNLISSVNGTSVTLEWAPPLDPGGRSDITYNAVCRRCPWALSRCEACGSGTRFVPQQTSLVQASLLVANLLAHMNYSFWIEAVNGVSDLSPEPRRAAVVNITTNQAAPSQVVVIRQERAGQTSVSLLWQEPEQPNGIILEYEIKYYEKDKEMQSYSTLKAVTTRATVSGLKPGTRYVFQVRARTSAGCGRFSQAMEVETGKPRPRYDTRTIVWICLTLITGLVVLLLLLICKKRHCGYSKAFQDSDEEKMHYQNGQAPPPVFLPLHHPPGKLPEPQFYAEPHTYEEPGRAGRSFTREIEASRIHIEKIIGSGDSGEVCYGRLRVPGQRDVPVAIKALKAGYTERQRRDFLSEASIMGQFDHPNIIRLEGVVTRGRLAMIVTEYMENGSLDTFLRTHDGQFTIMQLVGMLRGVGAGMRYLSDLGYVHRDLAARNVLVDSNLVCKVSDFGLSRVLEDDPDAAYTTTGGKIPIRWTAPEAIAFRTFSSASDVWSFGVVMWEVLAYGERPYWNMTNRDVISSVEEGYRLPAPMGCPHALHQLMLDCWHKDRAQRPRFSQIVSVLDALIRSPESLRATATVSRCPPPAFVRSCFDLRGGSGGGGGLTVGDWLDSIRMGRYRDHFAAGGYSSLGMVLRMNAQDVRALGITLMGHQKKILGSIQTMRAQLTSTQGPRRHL
In words: Inhibition of EPHA8 (unknown origin) transfected in mouse Ba/F3 cells at 1 uM after 24 hrs. The format is cell-based. The settings on record: BaF3. The essentials: as §1

This is an account of results in ChEMBL document CHEMBL2390926, “Identification of novel FLT3 kinase inhibitors” (Eur J Med Chem, 2013).

The source made the active and inactive calls. The calls are words filed in the database; no cut-off is given here.

Sequence of Tyrosine-protein kinase Yes (Homo sapiens) (P07947 2-543 limits assumed): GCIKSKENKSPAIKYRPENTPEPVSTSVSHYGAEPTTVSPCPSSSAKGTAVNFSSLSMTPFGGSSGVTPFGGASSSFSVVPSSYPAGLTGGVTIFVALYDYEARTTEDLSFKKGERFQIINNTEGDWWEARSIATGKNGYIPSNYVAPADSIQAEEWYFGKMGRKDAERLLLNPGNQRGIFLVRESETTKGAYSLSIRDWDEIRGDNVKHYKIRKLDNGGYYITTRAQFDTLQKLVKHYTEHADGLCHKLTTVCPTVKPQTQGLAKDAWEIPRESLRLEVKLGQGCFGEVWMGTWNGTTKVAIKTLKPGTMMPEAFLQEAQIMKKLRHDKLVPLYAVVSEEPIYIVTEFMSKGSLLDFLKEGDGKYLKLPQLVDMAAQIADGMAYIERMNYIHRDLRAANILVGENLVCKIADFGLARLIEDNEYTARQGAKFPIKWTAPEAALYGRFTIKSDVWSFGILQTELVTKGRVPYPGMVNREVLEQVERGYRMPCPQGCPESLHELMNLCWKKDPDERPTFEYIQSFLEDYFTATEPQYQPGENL
Sequence of Tyrosine-protein kinase Fyn (Homo sapiens) (P06241 2-537 limits assumed): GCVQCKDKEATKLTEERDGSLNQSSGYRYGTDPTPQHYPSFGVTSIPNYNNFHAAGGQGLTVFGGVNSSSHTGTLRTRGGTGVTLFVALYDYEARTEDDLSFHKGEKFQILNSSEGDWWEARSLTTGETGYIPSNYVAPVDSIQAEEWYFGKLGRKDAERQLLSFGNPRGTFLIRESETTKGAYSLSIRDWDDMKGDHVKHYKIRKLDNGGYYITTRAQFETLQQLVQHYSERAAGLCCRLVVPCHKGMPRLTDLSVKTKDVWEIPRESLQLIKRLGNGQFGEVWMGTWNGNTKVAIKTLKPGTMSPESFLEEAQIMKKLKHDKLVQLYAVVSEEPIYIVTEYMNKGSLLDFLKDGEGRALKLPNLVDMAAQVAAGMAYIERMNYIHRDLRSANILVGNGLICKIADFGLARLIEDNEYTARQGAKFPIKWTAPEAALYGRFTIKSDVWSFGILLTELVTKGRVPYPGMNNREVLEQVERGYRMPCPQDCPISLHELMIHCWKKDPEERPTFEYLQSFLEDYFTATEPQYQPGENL
Sequence of Ephrin type-A receptor 7 (Homo sapiens) (Q15375 28-998 limits assumed): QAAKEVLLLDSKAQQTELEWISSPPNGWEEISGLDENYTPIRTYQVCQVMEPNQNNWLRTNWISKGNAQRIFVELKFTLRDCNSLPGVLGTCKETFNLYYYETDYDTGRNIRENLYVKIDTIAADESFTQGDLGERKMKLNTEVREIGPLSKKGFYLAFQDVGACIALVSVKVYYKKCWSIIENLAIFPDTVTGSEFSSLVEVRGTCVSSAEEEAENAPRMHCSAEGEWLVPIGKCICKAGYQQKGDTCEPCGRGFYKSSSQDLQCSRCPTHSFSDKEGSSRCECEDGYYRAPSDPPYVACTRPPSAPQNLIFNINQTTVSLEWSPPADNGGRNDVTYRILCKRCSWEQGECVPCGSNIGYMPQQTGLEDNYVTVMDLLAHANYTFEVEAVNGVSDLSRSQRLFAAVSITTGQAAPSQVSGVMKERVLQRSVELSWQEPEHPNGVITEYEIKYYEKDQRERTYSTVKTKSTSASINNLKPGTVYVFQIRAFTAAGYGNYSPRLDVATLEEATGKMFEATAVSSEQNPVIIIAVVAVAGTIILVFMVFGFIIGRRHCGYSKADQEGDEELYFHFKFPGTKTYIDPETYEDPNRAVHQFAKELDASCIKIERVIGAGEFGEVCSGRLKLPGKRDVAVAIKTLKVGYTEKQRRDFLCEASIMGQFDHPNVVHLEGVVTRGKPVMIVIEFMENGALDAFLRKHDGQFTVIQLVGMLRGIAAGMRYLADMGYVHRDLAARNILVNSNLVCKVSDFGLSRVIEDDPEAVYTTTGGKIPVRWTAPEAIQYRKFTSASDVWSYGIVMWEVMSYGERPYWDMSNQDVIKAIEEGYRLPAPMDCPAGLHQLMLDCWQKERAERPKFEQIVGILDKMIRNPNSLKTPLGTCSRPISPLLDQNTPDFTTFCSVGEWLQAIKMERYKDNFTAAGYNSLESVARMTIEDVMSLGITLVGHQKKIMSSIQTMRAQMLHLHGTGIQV

Broadly, the EC50 is the concentration at which the effect is half-maximal. As for `Cc1ccc(-n2cnc3cc(Nc4nnc(C)c5ccccc45)ccc32)cc1`, the results for the concentration giving a half-maximal response (EC50) (with MV4-11; in [1]) were 3410 nM and 19 µM, respectively.
For the compound `Cc1ccc(-c2cc(NC(=O)c3ccc(F)cc3)[nH]n2)cc1`, the EC50 in the test on MV4-11 turned out to be 2820 nM; in [1], 23 µM. For the same compound, the inhibition result in test [2], in test [3], in test [4], in test [5], in test [6] and in test [7] was “inactive” in each case. The inhibition entry in test [8] was “inactive”.
In the case of `COc1ccc(C(=O)Nc2cc(-c3ccccc3)[nH]n2)cc1`, the half-maximal effective concentration (EC50) in the test with MV4-11 turned out to be 142 nM; in test [1], 18 µM. The inhibition result in [2], in [3], in [4], in test [5], in test [6] and in test [7] was “inactive” in each case. Moreover, in [8], the inhibition entry was “inactive”.
Consider `Fc1ccc(-c2n[nH]cc2-c2ccncc2)cc1Cl`, for which the EC50 was determined as 2760 nM in the test on MV4-11 and 16 µM in test [1].
With `Cc1cccc(C(=O)Nc2cc(-c3ccc(F)cc3)n[nH]2)c1`, the half-maximal effective concentration (EC50) with MV4-11 came out at 1780 nM; in [1], 21 µM. The inhibition entry in [2], in test [3], in test [4], in [5], in [6] and in [7] was “inactive” throughout. Besides, in test [8], the inhibition entry was “inactive”.
